Source: PubChem
Beta2AR agonist = agonists of human beta-2 adrenergic receptor inducing internalization | P07550 | Am2.2-beta2AR cells, FAP receptor internalization, flow cytometry | response, % (no concentration beside the values) | 340,000 compounds, 0.43% hits | AID 504454;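 active means response above a set limit, near 3 SD of response in nonfluorescent compounds, cut at about 42% in these data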
Target sequence (P07550 whole entry, looked up): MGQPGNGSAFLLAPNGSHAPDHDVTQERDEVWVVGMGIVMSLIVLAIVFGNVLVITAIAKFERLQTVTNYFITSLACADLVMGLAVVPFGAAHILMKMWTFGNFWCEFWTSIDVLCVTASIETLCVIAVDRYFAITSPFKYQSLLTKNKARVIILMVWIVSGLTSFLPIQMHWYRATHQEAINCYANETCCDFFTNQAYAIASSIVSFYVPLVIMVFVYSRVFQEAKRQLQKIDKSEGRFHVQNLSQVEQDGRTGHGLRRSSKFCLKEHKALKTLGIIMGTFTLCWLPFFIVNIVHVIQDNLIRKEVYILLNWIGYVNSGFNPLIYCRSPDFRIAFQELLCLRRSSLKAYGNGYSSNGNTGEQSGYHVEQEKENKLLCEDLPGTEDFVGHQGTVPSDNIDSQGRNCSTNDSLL
TAAR1 antag = human TAAR1 antagonism; CHO RD-HGA16 TAAR1, Fluo-8 calcium fluorescence, antagonist; inhibition, % at 3 µM; 360,000 compounds, 1.5% hits;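 active means inhibition above a per-plate cutoff, the mean inhibition of test compounds on that plate plus 3 SD, cut at about 49% in these data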
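test system = CHO RD-HGA16 cells bearing hTAAR1 | replication = singlicate | controls = DMSO-only wells and EC80 β-PEA-stimulated wells | reagent = EC80 β-phenethylamine stimulus | read-out basis = percent inhibition of PEA-evoked calcium signal, max/basal emission ratio | schedule = seeding 17-24 h prior, 75-min 37 °C, 30-min RT dye loading | signal = kinetic Fluo-8 calcium fluorescence measurement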
MC4R ag barr = agonists of human melanocortin 4 receptor (MC4R) beta-arrestin | U2OS MC4R beta-arrestin complementation, luminescence; percent of melanotan II response, DMSO zero | 360,000 compounds, 0.98% hits | activation, % at 8.9 µM;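 active means activation above a per-plate cutoff, the mean activation of sample wells on that plate plus 3 SD, cut at about 8% in these data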
Target sequence (P32245 whole entry, looked up): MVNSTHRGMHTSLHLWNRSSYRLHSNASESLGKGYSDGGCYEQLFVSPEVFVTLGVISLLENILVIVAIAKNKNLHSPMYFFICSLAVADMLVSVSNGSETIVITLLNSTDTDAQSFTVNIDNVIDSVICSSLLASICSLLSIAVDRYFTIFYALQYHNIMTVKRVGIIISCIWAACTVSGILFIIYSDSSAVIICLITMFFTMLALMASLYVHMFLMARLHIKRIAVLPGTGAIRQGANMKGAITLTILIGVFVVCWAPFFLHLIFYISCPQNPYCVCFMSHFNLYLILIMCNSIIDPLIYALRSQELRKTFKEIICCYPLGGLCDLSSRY
MC4R antagonist = blocks human MC4R cAMP signaling. AID 540295. MC4R-expressing cells, MTII-stimulated cAMP, LANCE TR-FRET. 360,000 compounds, 0.48% hits. inhibition, % at 6.5 µM;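 active means inhibition above its plate's cutoff, the mean of tested wells on that plate plus 3 SD, cut at about 29% in these data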
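Assay system: human MC4R-expressing U2OS cells; reagent: Melanotan II stimulation of cells; dosing: 6.5 µM single dose; timing: compound 30 min, challenge 1 h, detection 1 h; signal: TR-FRET cAMP assay; replicates: one well per compound, no replicates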
TAAR1 ag = human TAAR1 agonism | CHO RD-HGA16 TAAR1, Fluo-8 calcium fluorescence; vehicle wells 0%, saturating PEA agonist 100% | activation, % at 3 µM | 360,000 compounds, 0.99% hits | AID 624467;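 active means activation above the mean activation of all test compounds in the run plus 3 SD, cut at about 38% in these data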
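test system = CHO RD-HGA16 cells carrying human TAAR1 plus Gα16 | schedule = 17-24 h seeding, 75 min 37 °C dye, 30 min RT | compound dosing = 3 µM single concentration | control set = DMSO and PEA EC100 | replicates = n 1 | signal = Fluo-8 fluorescence, 5 s baseline then 140 s kinetic read | measure = percent activation vs PEA EC100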
HTR2A ag = mouse HTR2A agonism via beta-arrestin recruitment. P35363. CHO-K1 mHTR2A beta-arrestin complementation, luminescence; percent of 30 µM serotonin response. activation, % at 7.6 µM. 360,000 compounds, 0.66% hits. AID 624169;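 active means activation above a run cutoff, the mean activation of all tested compounds plus 3 SD, cut at about 14% in these data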
TAAR1 ag confirm = human TAAR1 agonism, confirmed | CHO RD-HGA16 TAAR1, Fluo-8 calcium fluorescence; scaled: DMSO 0%, maximal phenethylamine 100% | 2,400 compounds, 82% hits | shares compounds with TAAR1 ag | activation, % at 3 µM;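 active means activation above a cutoff set at the run's mean compound activation plus 3 SD, cut at about 39% in these data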
Ga16 nonsel ag = nonselective agonist in parental cells, TAAR1 agonist counter-screen; shares compounds with TAAR1 ag; CHO-Ga16 parental, Fluo-8 calcium fluorescence; normalized to maximal ATP response, DMSO zero; activation, % at 3 µM; 2,400 compounds, 50% hits;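 active means activation above the run cutoff, the mean activation over all tested wells plus 3 SD, cut at about 12% in these data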
TAAR1 desens = counter-screen for human TAAR1 agonists: agonists that desensitize TAAR1; CHO RD-HGA16 hTAAR1, Fluo-8 calcium, beta-PEA response inhibition; shares compounds with TAAR1 ag; inhibition, % at 3 µM; 2,400 compounds, 46% hits;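 active means inhibition above the run cutoff, the mean inhibition of all test compounds plus 3 SD, cut at about 49% in these data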;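 further: beta-PEA stimulus applied at its EC80; loss of beta-PEA calcium signal after compound pretreatment read as receptor desensitization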
Ga16 nonsel ant = counter-screen for TAAR1 agonists: nonselective Ga16 antagonists; shares compounds with TAAR1 ag; inhibition, % at 3 µM; 2,400 compounds, 39% hits; AID 651952; CHO-Ga16 ATP-induced calcium, Fluo-8 fluorescence;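 active means inhibition above the plate's mean compound inhibition plus 3 SD, computed per plate, cut at about 22% in these data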
Of the large screens only hits and unclear results are named; the others gave an inactive call (follow-up assays come after a bar, where shown). Only some compounds are listed: those with a hit (about 4.3% of all), similar ones and a draw of the others.

Nc1nonc1-n1nnc(C(=O)N/N=C/c2cccc(F)c2)c1-c1ccccc1	TAAR1 ag 55.5 | TAAR1 ag confirm 38.5 | Ga16 nonsel ag 18.5 | TAAR1 desens inactive | Ga16 nonsel ant inactive
O=C(COC(=O)/C=C/c1ccccc1Cl)NC1CCCCCC1	TAAR1 antag 53, TAAR1 ag 49 | TAAR1 ag confirm inactive | Ga16 nonsel ag inactive | TAAR1 desens inactive | Ga16 nonsel ant inactive
COc1ccc2noc3c2c1C(=O)c1ccccc1-3	TAAR1 antag 66.9, TAAR1 ag 149.5 | TAAR1 ag confirm 74.5 | Ga16 nonsel ag 63.3 | TAAR1 desens 75.3 | Ga16 nonsel ant 60.7
CCC1(c2ccc(F)cc2)NC(=O)N(CC(=O)N2c3ccccc3CC2C)C1=O (configuration not stated)	TAAR1 ag 75.6 | TAAR1 ag confirm 84.3 | Ga16 nonsel ag 47.1 | TAAR1 desens inactive | Ga16 nonsel ant 29.8
CCOC(=O)C1(C)CCN1C(=O)Cc1ccc(OC)cc1 (configuration not stated)	none (no result: Beta2AR agonist)
O=C(O)C1CCCCC1C(=O)NCCc1ccc(Cl)cc1 (configuration not stated)	TAAR1 ag 70 | TAAR1 ag confirm 54 | Ga16 nonsel ag inactive | TAAR1 desens inactive | Ga16 nonsel ant inactive
CCCOc1ccc(C(=O)CCCC(=O)c2ccc(OCCC)cc2)cc1	none
Cc1ccc(NS(=O)(=O)c2ccc(C(=O)N3CCC3)cc2)cc1	none
Oc1cc2c(cc1CN1CCc3ccccc3C1)OCO2	TAAR1 ag 69 | TAAR1 ag confirm inactive | Ga16 nonsel ag inactive | TAAR1 desens inactive | Ga16 nonsel ant inactive
c1csc(-c2nc3ccccn3c2NC2CCCCC2)c1	none
Cc1ccc2[nH]c(=O)c(CN(CCc3ccccc3)C(c3nnnn3Cc3ccco3)C(C)C)cc2c1 (configuration not stated)	TAAR1 ag 71 | TAAR1 ag confirm 62 | Ga16 nonsel ag inactive | TAAR1 desens inactive | Ga16 nonsel ant inactive
OC(COc1c(F)cc(Br)cc1F)CN1CCc2ccccc2C1 (configuration not stated)	TAAR1 ag 55.1 | TAAR1 ag confirm 66.2 | Ga16 nonsel ag inactive | TAAR1 desens inactive | Ga16 nonsel ant inactive
CCCSc1ccc(C(=O)Nc2ccc(F)cc2F)cn1	TAAR1 ag 67 | TAAR1 ag confirm inactive | Ga16 nonsel ag inactive | TAAR1 desens inactive | Ga16 nonsel ant inactive
Cn1cc(CN2CCc3ccccc3C2)c2ccccc21	TAAR1 ag 67 | TAAR1 ag confirm 85 | Ga16 nonsel ag inactive | TAAR1 desens inactive | Ga16 nonsel ant inactive
CC1(c2ccccc2)NC(=O)N(CC(=O)Nc2ccccc2N2CCCCC2)C1=O (configuration not stated)	none
O=C(Cc1nnc(NC(=O)Nc2ccccc2)s1)Nc1ccccc1	TAAR1 ag 52 | TAAR1 ag confirm 65 | Ga16 nonsel ag inactive | TAAR1 desens 70 | Ga16 nonsel ant inactive
COc1ccc(C2=CC(=O)N(Nc3ccccc3)C2=O)cc1	none (no result: Beta2AR agonist)
C=CCn1c(SCC(=O)N(CC)c2c(N)n(Cc3ccccc3)c(=O)[nH]c2=O)nnc1-c1ccccc1OC	TAAR1 ag 877 | TAAR1 ag confirm inactive | Ga16 nonsel ag inactive | TAAR1 desens inactive | Ga16 nonsel ant inactive
OC(COc1ccc(CNCCc2ccccc2F)cc1)CN1CCCCC1 (configuration not stated)	none (no result: TAAR1 antag, TAAR1 ag) | Ga16 nonsel ag inactive | Ga16 nonsel ant inactive
O=C(Cn1cnc2c(nnn2-c2ccccc2)c1=O)NCc1ccc(F)cc1	none
COc1ccc(CNC(=O)Nc2ccc3c(c2)c(=O)n(C)n3Cc2cccc(C(F)(F)F)c2)cc1	none (no result: Beta2AR agonist)
O=C(O)C1CCCCC1C(=O)NCCc1ccc(F)cc1 (configuration not stated)	TAAR1 ag 81 | TAAR1 ag confirm 93 | Ga16 nonsel ag inactive | TAAR1 desens 73 | Ga16 nonsel ant inactive
O=C(NCCc1ccccc1)C1CCN(S(=O)(=O)c2cccs2)CC1	none
COc1cc(OC)c(NC(=O)c2ccccc2F)cc1Cl	none
Cn1c2ccccc2c(=O)c2ccc(NCCc3cccs3)cc21	TAAR1 antag 63.1, TAAR1 ag 49.2 | TAAR1 ag confirm 54.9 | Ga16 nonsel ag inactive | TAAR1 desens 50.5 | Ga16 nonsel ant 32.0
CSCCC(C(=O)Nc1c(C)cccc1C)N1CCN(c2ccc(C(F)(F)F)cn2)CC1 (configuration not stated)	none (no result: Beta2AR agonist, MC4R ag barr, MC4R antagonist)
CCOc1ccc(C(C(=O)NCC2CCCO2)N(C(=O)c2snc(C(N)=O)c2N)c2ccccc2F)cc1 (configuration not stated)	none
O=[N+]([O-])c1ccc2[nH]c(O)c(N=Nc3ccc(F)cc3)c2c1	none
CN1CCCCC(NC(=O)C23CC4CC(CC(C4)C2)C3)C1=O (configuration not stated)	none (no result: Beta2AR agonist, MC4R ag barr, MC4R antagonist, HTR2A ag)
O=C(O/N=C\c1ccc(N2CCCCC2)c([N+](=O)[O-])c1)c1cccc(C(F)(F)F)c1	none
COc1ccc(OC)c(NC(=O)CS(=O)(=O)c2ccccc2)c1	none
COc1ccc2c(Cl)c(C(=O)N/N=C/c3ccncc3)sc2c1	TAAR1 antag 48.7, TAAR1 ag 71.5 | TAAR1 ag confirm inactive | Ga16 nonsel ag inactive | TAAR1 desens inactive | Ga16 nonsel ant inactive
NS(=O)(=O)c1ccc(CCNC(=O)CNCCc2ccccc2)cc1	TAAR1 ag 71 | TAAR1 ag confirm 90 | Ga16 nonsel ag inactive | TAAR1 desens 70 | Ga16 nonsel ant inactive
CCOC(=O)Cc1csc(NC(=O)C(NC(=O)C2CCC(C)CC2)C(C)C)n1 (configuration not stated)	none
